The source made the active and inactive calls. The rule behind the calls is not given here.
Tests used:
[1] = Antiproliferative activity against human HL60 cells after 48 hrs by SRB assay; assay type: functional, HL-60
In short: (§1)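 Cells grown in RPMI 1640 with 10% FBS and antibiotics, then seeded in medium with 5% FBS. A T0 plate was fixed with 10% TCA at 24 h. Remaining cells were exposed to compound or DMSO for 48 h, TCA-fixed, and stained with 0.4% SRB in 1% acetic acid. Dye was solubilized in 10 mM Trizma base and read at 515 nm.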

[2] = Antiproliferative activity against human PC3 cells after 48 hrs by SRB assay; assay type: functional, PC-3; in short: as §1
[3] = Antiproliferative activity against human A549 cells after 48 hrs by SRB assay; assay type: functional; in short: as §1
[4] = Antiproliferative activity against human HCT116 cells after 48 hrs by SRB assay; assay type: functional, HCT-116; in short: as §1
Histone deacetylase 1 = Histone deacetylase 1 (Homo sapiens, UniProt Q13547); test: Inhibition of C-terminal His/FLAG-tagged full length recombinant human HDAC1 expressed in baculovirus expression system assessed as release of 7-amino-4-methylcoumarin by fluorogenic assay
[5] = molecular target: T1, Protein deacetylase HDAC6 (Homo sapiens, UniProt Q9UBN7); test: Inhibition of full length recombinant human HDAC6 expressed in baculovirus expression system assessed as release of 7-amino-4-methylcoumarin by fluorogenic assay
T1 sequence (Q9UBN7 whole entry): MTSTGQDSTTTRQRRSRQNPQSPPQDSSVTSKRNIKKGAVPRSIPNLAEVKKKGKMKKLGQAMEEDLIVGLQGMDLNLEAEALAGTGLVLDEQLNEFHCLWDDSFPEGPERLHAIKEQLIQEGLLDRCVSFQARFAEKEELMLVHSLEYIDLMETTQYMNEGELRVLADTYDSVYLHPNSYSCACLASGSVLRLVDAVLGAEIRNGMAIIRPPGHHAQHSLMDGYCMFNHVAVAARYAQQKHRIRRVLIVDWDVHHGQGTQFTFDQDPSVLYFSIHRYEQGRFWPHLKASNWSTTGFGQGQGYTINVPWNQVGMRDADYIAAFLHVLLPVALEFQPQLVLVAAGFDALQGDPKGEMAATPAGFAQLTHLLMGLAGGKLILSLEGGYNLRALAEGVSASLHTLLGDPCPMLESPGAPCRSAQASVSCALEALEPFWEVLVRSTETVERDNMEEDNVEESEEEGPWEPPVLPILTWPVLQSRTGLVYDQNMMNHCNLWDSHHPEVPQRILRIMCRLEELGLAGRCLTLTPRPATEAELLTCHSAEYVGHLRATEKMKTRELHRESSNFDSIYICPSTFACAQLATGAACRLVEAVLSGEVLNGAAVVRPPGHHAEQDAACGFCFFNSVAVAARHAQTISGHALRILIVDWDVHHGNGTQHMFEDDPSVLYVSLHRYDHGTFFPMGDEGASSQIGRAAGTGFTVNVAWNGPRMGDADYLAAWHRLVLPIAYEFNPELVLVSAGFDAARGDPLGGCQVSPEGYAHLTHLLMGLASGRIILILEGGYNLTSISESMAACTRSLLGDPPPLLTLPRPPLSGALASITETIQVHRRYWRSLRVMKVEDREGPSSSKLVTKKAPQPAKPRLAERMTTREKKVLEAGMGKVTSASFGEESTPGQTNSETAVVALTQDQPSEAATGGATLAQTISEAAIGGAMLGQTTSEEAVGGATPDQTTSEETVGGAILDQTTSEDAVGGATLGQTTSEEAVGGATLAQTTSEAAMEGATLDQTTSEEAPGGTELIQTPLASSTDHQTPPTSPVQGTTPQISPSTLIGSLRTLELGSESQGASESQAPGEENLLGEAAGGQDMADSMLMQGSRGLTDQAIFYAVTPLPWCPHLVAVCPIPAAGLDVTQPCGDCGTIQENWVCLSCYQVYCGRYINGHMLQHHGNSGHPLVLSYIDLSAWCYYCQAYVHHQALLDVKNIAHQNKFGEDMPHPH

Histone deacetylase 8 = molecular target: T2, Histone deacetylase 8 (Homo sapiens, UniProt Q9BY41); test: Inhibition of His-tagged full length recombinant human HDAC8 expressed in baculovirus expression system assessed as release of 7-amino-4-methylcoumarin by fluorogenic assay
T2 sequence (Q9BY41 whole entry): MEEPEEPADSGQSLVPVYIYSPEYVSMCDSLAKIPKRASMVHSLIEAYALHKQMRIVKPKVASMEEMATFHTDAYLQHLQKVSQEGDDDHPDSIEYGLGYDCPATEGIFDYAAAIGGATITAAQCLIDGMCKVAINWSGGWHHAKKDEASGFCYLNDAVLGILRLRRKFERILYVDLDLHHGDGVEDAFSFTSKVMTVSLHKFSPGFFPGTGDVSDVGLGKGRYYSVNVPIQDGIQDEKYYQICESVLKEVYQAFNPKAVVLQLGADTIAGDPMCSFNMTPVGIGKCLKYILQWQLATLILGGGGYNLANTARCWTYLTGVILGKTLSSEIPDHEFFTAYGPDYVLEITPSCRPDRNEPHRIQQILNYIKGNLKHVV

PC-3 = settings: Homo sapiens, at 0.3 µM
Histone deacetylase 2 = Histone deacetylase 2 (Homo sapiens, UniProt Q92769); test: Inhibition of full length recombinant human HDAC2 expressed in baculovirus expression system assessed as release of 7-amino-4-methylcoumarin by fluorogenic assay
HCT-116 [6] = settings: Homo sapiens, at 0.3 µM
HCT-116 [7] = test: Antitumor activity in human HCT116 cells xenografted in nude mouse assessed as tumor growth inhibition administered daily through oral route; assay type: functional, cell-based
In short: (§2)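 Male nude mice, 8 weeks old, implanted s.c. in the right flank with 1 x 10^7 log-phase HCT116 cells in PBS. Four groups of 7 received vehicle, 50 or 100 mg/kg test compound, or 200 mg/kg reference p.o. daily to endpoint, dosed at 10 mL/kg scaled to body weight. Tumor volume was taken as (w² × l)/2, and mice were monitored for adverse effects.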

[8] = Antitumor activity against human HCT116 cells xenografted in nude mouse assessed as tumor growth inhibition at 100 mg/kg, po qd; assay type: functional; settings: HCT-116, po, read-out: TGI; in short: as §2
Mus musculus [9] = test: Toxicity in nude mouse xenografted with human HCT116 cells assessed as change in body weight at 50 to 100 mg/kg, po qd; assay type: organism-based, HCT-116; settings: in vivo
[10] = Antitumor activity against human HCT116 cells xenografted in nude mouse assessed as tumor growth inhibition at 50 mg/kg, po qd; assay type: functional; settings: HCT-116, po, read-out: TGI; in short: as §2
Mus musculus [11] = test: Toxicity in nude mouse xenografted with human HCT116 cells assessed as change in body weight at 200 mg/kg, po qd; assay type: organism-based, HCT-116; settings: in vivo

Chain of Histone deacetylase 1 (Q13547 whole entry): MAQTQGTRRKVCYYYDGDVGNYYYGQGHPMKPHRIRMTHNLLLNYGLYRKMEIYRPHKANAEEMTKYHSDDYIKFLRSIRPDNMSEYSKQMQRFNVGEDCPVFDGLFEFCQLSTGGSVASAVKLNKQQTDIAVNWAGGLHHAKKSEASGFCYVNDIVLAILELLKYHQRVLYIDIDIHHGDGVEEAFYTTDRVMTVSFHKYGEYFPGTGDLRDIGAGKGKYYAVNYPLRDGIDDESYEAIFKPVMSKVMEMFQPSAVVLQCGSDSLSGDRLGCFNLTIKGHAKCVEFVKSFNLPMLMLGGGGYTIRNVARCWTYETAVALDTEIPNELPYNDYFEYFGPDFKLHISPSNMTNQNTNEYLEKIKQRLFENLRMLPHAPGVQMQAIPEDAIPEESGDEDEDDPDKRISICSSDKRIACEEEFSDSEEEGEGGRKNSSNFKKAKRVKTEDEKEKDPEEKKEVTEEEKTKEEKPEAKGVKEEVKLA
Chain of Histone deacetylase 2 (Q92769 whole entry): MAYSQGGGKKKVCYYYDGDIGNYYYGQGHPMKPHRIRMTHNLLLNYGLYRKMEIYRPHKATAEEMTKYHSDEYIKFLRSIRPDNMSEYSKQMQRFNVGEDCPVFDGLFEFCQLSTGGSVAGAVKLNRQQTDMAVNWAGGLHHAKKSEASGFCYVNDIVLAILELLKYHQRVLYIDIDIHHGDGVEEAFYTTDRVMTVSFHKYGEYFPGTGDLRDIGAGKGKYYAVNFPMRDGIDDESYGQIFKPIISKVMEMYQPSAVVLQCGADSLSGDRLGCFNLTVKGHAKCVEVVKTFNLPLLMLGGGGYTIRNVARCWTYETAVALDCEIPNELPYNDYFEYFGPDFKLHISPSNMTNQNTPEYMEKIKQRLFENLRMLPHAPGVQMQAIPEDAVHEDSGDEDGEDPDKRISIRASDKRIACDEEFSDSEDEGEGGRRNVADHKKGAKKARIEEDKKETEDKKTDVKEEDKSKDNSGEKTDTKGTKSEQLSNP

Row | Compound | GI50 ([1]; Homo sapiens, HL-60, 48 h) | GI50 ([2]; Homo sapiens, PC-3, 48 h) | GI50 ([3]; Homo sapiens, A549, 48 h) | GI50 ([4]; Homo sapiens, HCT-116, 48 h) | also measured
1 | COc1ccc(S(=O)(=O)c2ccc3ccc(/C=C/C(=O)NO)cc3n2)cc1 | 830 nM | 1010 nM | 1510 nM | 240 nM | –
2 | O=C(/C=C/c1cccc(S(=O)(=O)c2ccccn2)c1)NO | 1980 nM | 2650 nM | 1710 nM | 1480 nM | –
3 | O=C(/C=C/c1cccc(C(=O)c2ccc3ccccc3n2)c1)NO | 1230 nM | 470 nM | 840 nM | 350 nM | –
4 | COc1ccc2nc(S(=O)(=O)c3cccc(/C=C/C(=O)NO)c3)ccc2c1 | 720 nM | 280 nM | 350 nM | 240 nM | –
5 | O=C(/C=C/c1ccc(S(=O)(=O)c2ccc3ccccc3n2)cc1)NO | 800 nM | 490 nM | 880 nM | 310 nM | –
6 | COc1ccc(S(=O)(=O)c2ccc3cccc(/C=C/C(=O)NO)c3n2)cc1 | 1170 nM | 790 nM | 1320 nM | 310 nM | –
7 | O=C(/C=C/c1cccc(S(=O)(=O)c2ccc3cccc(F)c3n2)c1)NO | 720 nM | 320 nM | 640 nM | 440 nM | IC50 (Histone deacetylase 1): 5.74 nM; IC50 [5]: 5.89 nM; IC50 (Histone deacetylase 8): 200 nM; inhibition (PC-3): Active; IC50 (Histone deacetylase 2): 15 nM; inhibition (HCT-116 [6]): Active
8 | COc1ccc(S(=O)(=O)c2ccc3c(/C=C/C(=O)NO)cccc3n2)cc1 | > 10000 nM | > 10000 nM | > 10000 nM | > 10000 nM | –
9 | O=C(/C=C/c1cccc(S(=O)(=O)c2ccc3cccc(Cl)c3n2)c1)NO | 2640 nM | 1350 nM | 1420 nM | 1310 nM | –
10 | O=C(/C=C/c1ccc(C(=O)c2ccc3ccccc3n2)cc1)NO | 1150 nM | 560 nM | 1130 nM | 360 nM | –
11 | O=C(/C=C/c1cccc(S(=O)(=O)c2ccc3ccccc3n2)c1)NO | 290 nM | 150 nM | 270 nM | 80 nM | IC50 (Histone deacetylase 1): 14 nM; IC50 [5]: 15 nM; TGI (HCT-116 [7]): Dose-dependent effect; IC50 (Histone deacetylase 8): 130 nM; inhibition (PC-3): Active; inhibition in vivo at 100 mg/kg [8]: 58.8%; IC50 (Histone deacetylase 2): 11.5 nM; Activity (Mus musculus [9]): Non-Toxic; inhibition (HCT-116 [6]): Active; inhibition in vivo at 50 mg/kg [10]: 32.2%
12 | COc1ccc(S(=O)(=O)c2nc3ccccc3cc2/C=C/C(=O)NO)cc1 | > 10000 nM | > 10000 nM | > 10000 nM | > 10000 nM | –
13 | COc1ccc(S(=O)(=O)c2ccc3cc(/C=C/C(=O)NO)ccc3n2)cc1 | 1140 nM | 1350 nM | 4750 nM | 1390 nM | –
14 | O=C(/C=C/c1cccc(S(=O)(=O)Nc2ccccc2)c1)NO [BELINOSTAT] | 1090 nM | 390 nM | 780 nM | 130 nM | IC50 [5]: 50 nM; inhibition (PC-3): Active; inhibition (HCT-116 [6]): Active
15 | O=C(CCCCCCC(=O)Nc1ccccc1)NO [VORINOSTAT] | – | – | – | – | GI50 [1]: 1740 nM; GI50 [2]: 730 nM; GI50 [3]: 1020 nM; GI50 [4]: 150 nM; Activity (Mus musculus [11]): Non-Toxic
16 | O=C(/C=C/c1cccc(S(=O)(=O)c2ccc3cc(Cl)ccc3n2)c1)NO | 1330 nM | 760 nM | 1010 nM | 920 nM | –

From ChEMBL document CHEMBL3865790, “2-(Phenylsulfonyl)quinoline N-hydroxyacrylamides as potent anticancer agents inhibiting histone deacetylase” (Eur J Med Chem, 2016)
